What is called IC50 is the concentration needed to halve the response being measured. The term Papp denotes a coefficient for how fast a substance crosses the barrier. By clearance is commonly meant the rate of elimination divided by the concentration. A higher clearance goes with a high capacity for elimination. The term Tmax denotes the time at which the peak concentration occurs. A word on the AUC: it is the area under the concentration-time curve, a measure of exposure. Read a low AUC as less exposure. The half-life is how long it takes for the measured level to halve. Low values mean rapid decline, high ones slow decline. A word on the bioavailability: it is the share of a dose that reaches the circulation, judged against a reference dose that is usually intravenous.

Data set [1] can be described thus: Drug metabolism in human liver microsome at 10 uM after 30 mins by LC-MS analysis. The format is ADME. The conditions noted are these: liver microsomes, read-out: Drug metabolism. (In general: Liver microsomes are a subcellular fraction often used to study metabolism.)
Data set [2] can be described thus: Drug metabolism in mouse liver microsome at 10 uM after 30 mins by LC-MS analysis. The format is ADME. The conditions noted are these: liver microsomes, read-out: Drug metabolism.
A further data set can be described thus: cells. The format is cell-based. The conditions noted are these: Homo sapiens, 7dF3.
Data set [3] can be described thus: Apparent permeability in human Caco2 cells after 2 hrs by LC-MS/MS analysis. In kind it is ADME, cell-based, Caco-2. The conditions noted are these: caco-2, 2 h. On the technique in general: Passage across Caco-2 layers is used to estimate intestinal permeability.
Data set [4] in a line: Clearance in NMRI mouse at 0.2 mg/kg, iv. In kind it is ADME, organism-based. Set-up: dose 0.2 mg/kg, route intravenous. The conditions noted are these: in vivo. The method in brief: (§1)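 Female NMRI mice (n = 5) given a single iv bolus (0.2 mg/kg per compound) or oral gavage (0.5 mg/kg per compound) as a cassette, in DMSO/PEG 200/water. Serial retro-orbital blood was drawn under isoflurane from 3 animals per route at 0.1 (iv), 0.25 (po), 0.5, 1, 2, 4 and 6 h. Plasma was quantified by LC–MS/MS.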

Data set [5] in a line: Volume of distribution at steady state in NMRI mouse at 0.2 mg/kg, iv. The format is ADME, organism-based. Set-up: dose 0.2 mg/kg, route intravenous. The conditions noted are these: in vivo, read-out: Vdss. The method in brief: as §1
A short description of data set [6]: Tmax in NMRI mouse at 0.2 mg/kg, iv. Set-up: dose 0.2 mg/kg, route intravenous. The format is ADME, organism-based. The conditions noted are these: in vivo. The method in brief: as §1
Data set [7] in a line: AUC in NMRI mouse at 0.2 mg/kg, iv. The format is ADME, organism-based. Set-up: dose 0.2 mg/kg, route intravenous. The conditions noted are these: plasma. The method in brief:
as §1

Data set [8] is described as follows: Half life in NMRI mouse at 0.2 mg/kg, iv. The format is ADME, organism-based. Set-up: dose 0.2 mg/kg, route intravenous. The conditions noted are these: in vivo. The method in brief:
as §1

Data set [9] in a line: Tmax in NMRI mouse at 0.5 mg/kg, po. In kind it is ADME, organism-based. Set-up: dose 0.5 mg/kg, route oral. The settings on record: in vivo. The gist of the method:
as §1

A short description of data set [10]: AUC in NMRI mouse at 0.5 mg/kg, po. The settings on record: plasma. Set-up: dose 0.5 mg/kg, route oral. In kind it is ADME, organism-based. The method in brief:
as §1

Data set [11] is described as follows: Oral bioavailability in NMRI mouse at 0.5 mg/kg. The format is ADME, organism-based. The conditions noted are these: in vivo.
Data set [12] concerns the target T1, Poly [ADP-ribose] polymerase tankyrase-1 (Homo sapiens, UniProt O95271).
T1 sequence (O95271 whole entry): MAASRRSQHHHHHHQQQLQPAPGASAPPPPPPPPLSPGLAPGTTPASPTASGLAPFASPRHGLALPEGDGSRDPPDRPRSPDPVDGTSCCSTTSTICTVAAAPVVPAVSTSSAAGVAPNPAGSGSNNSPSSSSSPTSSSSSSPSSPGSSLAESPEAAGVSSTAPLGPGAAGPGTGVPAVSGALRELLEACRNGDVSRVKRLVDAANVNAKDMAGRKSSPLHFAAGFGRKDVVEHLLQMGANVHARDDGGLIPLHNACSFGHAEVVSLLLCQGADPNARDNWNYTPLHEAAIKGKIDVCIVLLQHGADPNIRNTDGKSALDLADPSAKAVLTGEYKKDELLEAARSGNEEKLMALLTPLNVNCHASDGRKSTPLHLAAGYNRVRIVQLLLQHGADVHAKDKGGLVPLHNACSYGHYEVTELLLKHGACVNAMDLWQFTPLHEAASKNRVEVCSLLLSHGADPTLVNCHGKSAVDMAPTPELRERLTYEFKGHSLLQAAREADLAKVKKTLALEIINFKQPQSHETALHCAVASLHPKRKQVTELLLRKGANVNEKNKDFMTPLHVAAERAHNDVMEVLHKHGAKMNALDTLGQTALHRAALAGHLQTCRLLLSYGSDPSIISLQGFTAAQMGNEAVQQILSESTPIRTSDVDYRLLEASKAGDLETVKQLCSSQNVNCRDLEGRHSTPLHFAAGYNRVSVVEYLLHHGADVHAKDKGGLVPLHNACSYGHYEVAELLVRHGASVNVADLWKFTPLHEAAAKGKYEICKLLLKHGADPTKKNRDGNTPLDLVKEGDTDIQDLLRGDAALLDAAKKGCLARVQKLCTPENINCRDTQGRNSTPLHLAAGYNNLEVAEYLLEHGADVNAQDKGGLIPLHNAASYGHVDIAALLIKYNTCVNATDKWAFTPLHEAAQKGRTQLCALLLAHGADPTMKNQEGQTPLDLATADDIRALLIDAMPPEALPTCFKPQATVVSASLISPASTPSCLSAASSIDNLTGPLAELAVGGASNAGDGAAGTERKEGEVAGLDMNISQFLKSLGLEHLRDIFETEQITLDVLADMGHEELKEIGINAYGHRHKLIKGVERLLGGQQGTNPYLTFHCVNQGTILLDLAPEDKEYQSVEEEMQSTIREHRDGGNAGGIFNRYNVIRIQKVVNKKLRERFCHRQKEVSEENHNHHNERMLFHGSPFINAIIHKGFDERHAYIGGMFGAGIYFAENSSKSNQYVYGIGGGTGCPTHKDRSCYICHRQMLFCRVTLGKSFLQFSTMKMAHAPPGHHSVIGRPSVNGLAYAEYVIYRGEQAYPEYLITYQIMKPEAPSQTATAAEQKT
Description: Inhibition of GST-tagged TNKS1 (1023 to 1327 aa) (unknown origin) after 90 mins by HTRF assay. Background: TR-FRET usually uses a lanthanide donor and a delayed reading to cut background.

The target of data set [13] is T2, Poly [ADP-ribose] polymerase tankyrase-2 (Homo sapiens, UniProt Q9H2K2).
T2 sequence (Q9H2K2 whole entry): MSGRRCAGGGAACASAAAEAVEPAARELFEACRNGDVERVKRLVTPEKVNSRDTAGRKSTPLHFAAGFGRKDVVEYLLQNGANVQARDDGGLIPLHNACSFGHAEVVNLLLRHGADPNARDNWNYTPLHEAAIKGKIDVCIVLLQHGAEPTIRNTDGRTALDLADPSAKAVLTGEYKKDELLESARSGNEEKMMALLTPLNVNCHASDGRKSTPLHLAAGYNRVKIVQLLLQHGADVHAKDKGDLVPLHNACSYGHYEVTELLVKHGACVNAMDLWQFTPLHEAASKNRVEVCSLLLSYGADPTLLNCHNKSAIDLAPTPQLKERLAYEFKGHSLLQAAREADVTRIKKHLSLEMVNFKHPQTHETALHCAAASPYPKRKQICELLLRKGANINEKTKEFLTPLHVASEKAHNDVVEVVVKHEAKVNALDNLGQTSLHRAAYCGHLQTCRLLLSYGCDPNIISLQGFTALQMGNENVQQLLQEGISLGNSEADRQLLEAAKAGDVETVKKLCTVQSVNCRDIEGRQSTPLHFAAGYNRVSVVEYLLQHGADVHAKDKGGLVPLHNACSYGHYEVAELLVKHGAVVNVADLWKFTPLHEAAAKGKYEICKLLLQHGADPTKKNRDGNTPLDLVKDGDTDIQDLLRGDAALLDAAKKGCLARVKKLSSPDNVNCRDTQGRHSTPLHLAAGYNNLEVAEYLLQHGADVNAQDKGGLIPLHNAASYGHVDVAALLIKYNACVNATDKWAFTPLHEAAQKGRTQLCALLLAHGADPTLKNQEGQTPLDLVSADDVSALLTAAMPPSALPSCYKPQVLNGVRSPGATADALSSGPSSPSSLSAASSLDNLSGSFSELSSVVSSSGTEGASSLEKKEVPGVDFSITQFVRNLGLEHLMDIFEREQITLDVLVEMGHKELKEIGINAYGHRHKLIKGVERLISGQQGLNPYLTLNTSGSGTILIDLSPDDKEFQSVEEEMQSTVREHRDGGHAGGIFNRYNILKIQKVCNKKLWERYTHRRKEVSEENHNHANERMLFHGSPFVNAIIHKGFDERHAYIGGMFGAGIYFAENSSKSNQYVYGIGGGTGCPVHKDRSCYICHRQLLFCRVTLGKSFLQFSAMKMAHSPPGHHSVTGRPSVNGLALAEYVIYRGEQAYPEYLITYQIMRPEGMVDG
Kind of data set: Inhibition of GST-tagged TNKS2 (873 to 1166 aa) (unknown origin) after 90 mins by HTRF assay.

Data set [14] can be described thus: Kinetic solubility of the compound in phosphate buffer at pH 7.4. The format is physicochemical.
Data set [15] can be described thus: Thermodynamic aqueous solubility of the compound in phosphate buffer at pH 7.4. In kind it is physicochemical. The gist of the method:
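Kinetic and thermodynamic aqueous solubilities were measured in phosphate buffer at pH 7.4.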

In a further data set the target is Cytochrome P450 2C9 (Homo sapiens, UniProt P11712). Description: Inhibition of CYP2C9 (unknown origin). The format is ADME.
Chain of Cytochrome P450 2C9 (P11712 whole entry): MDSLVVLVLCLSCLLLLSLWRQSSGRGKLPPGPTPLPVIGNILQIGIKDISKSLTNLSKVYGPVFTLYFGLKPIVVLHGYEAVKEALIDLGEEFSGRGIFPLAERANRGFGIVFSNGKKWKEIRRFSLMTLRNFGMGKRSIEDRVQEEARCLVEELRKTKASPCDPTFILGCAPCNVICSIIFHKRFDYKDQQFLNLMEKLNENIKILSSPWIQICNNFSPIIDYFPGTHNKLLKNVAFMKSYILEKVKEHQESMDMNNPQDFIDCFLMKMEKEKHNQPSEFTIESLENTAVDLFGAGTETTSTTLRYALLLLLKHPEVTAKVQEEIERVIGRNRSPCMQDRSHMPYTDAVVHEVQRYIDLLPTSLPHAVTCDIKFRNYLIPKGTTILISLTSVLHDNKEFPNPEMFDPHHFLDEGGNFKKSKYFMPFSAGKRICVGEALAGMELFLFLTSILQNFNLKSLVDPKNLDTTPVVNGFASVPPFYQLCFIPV
The next data set addresses Cytochrome P450 3A4 (Homo sapiens, UniProt P08684). Description: Inhibition of CYP3A4 (unknown origin). In kind it is ADME.

Chain of Cytochrome P450 3A4 (P08684 whole entry): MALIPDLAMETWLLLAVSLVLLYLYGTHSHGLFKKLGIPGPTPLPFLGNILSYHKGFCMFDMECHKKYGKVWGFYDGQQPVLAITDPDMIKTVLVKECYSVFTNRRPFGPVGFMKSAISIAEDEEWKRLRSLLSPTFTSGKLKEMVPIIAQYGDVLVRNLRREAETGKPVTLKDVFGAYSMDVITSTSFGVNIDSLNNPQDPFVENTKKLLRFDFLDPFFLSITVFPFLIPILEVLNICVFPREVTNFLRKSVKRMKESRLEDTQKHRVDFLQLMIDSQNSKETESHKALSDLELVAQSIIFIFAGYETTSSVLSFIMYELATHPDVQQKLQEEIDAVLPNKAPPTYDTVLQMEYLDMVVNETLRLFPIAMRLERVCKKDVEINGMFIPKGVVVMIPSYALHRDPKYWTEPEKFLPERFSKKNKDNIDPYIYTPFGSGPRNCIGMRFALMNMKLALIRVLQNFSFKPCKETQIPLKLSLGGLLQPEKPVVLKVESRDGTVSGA

Turning to `O=C1NCCC12CCN(c1c(Cl)cncc1-c1ccc(N3CCOCC3)cc1)CC2`, the metabolised at 0.5 h, 10 µM in data set [1] is 20%; in data set [2], 29%. Further, the IC50 in “cells” stood at 30 nM; in data set [12] it was 19000 nM; in data set [13], 16000 nM; against Cytochrome P450 2C9 it was 2900 nM; at Cytochrome P450 3A4 it was 2100 nM. In [3], the Papp came to 37 ×10⁻⁶ cm/s. In addition, the clearance in data set [4] was 65 mL/min/kg. In addition, the Vd in data set [5] amounted to 1.44 L/kg. Moreover, the Tmax in [6] stood at 6 min; in data set [9] it was 15 min. Also, the figures for the AUC in data set [7] and in [10] were 50.8 ng·h/mL and 7.4 ng·h/mL, respectively. The same compound showed a half-life in data set [8] of 18.6 min. Also, the bioavailability in [11] was 6%. For the same compound, in [14], the Kinetic_solubility is 164 µM. The Therm_solubility in data set [15] came out at 17 µg/mL.

The values above are taken from ChEMBL document CHEMBL3407438, “Discovery of potent, orally bioavailable, small-molecule inhibitors of WNT signaling from a cell-based pathway screen” (J Med Chem, 2015).
